Myeloid diff 2 – myeloid differentiation induction | calls only at 10 µM | ER-HoxA9 myeloid progenitors, lysozyme-GFP differentiation, flow cytometry | hit rate 1% among 360,000;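 active = normalized GFP-positive differentiation at or above the plate's own cutoff, the solvent-only control mean plus 3 SD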;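 note: cells exposed to compound for four days before flow analysis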
Xi reactivation – activators of X-chromosome reactivation in mouse fibroblasts; activation, % at 7.58 µM; AID 743238; XiGFP mouse fibroblasts, % GFP-positive cells imaging, 3 d; cells co-treated with 5-aza-dC sensitizer; scaled so ellipticine positive control = 100%; hit rate 0.055% among 360,000;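 active = mean normalized replicate activation at least 10% and every replicate at or above 10%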
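Material: XiGFP fibroblasts, SV40-immortalized. Buffer or medium: DMEM plus 5-aza-dC sensitizer. Compound: single concentration per compound, delivered by pin transfer. Times: 3 days compound exposure. Controls: ellipticine 6 µM.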
ABCB6 inh MLPCN – human ABCB6 transporter inhibition. AID 602162. fluorescence ratio to DMSO, % at 10 µM. hit rate 0.19% among 360,000. K562-ABCB6 porphyrin accumulation, flow cytometry, 1 h; active compounds read low;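 active = fluorescence ratio to DMSO below 75%, the collection mean minus 3 SD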;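 note: signal is porphyrin accumulated inside mitochondria; lower ratio means ABCB6 inhibition with less porphyrin fluorescence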
Target sequence (Q9NP58 whole entry, looked up): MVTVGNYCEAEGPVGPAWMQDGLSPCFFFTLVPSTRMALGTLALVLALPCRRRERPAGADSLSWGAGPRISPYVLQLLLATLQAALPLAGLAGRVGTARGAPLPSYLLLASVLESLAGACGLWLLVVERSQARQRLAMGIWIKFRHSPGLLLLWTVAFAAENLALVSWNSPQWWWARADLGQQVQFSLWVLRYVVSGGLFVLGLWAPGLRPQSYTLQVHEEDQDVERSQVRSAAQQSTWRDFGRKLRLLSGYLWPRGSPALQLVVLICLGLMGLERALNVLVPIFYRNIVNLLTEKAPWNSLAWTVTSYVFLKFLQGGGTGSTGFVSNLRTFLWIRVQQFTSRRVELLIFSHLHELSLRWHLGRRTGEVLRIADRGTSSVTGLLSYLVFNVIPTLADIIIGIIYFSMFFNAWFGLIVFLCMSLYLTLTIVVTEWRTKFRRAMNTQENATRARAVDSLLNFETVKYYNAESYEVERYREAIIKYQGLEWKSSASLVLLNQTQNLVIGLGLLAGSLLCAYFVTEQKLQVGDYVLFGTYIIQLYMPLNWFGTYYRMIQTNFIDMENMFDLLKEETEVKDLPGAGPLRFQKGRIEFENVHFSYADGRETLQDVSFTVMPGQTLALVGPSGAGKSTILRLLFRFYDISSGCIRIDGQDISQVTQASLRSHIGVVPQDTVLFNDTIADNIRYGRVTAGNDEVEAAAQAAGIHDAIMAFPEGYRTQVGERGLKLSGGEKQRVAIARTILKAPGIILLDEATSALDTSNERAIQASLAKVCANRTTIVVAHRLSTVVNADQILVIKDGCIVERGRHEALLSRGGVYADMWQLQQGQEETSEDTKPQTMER
Numbers stand for hits; . = inactive; ? = inconclusive; / = no result shown; + = active, no number. Shown is part of a subset that was picked to be rich in hits.

SMILES	Myeloid diff 2	Xi reactivation	ABCB6 inh MLPCN
CCOC(=O)/C(C#N)=C\c1ccc(CC)s1	.	/	.
NC(N)=NC(=O)c1nc(Cl)c(N2CCCCCC2)nc1N	.	.	.
CC1(C(=O)NS(=O)(=O)c2ccc(Cl)cc2)CCN1C(=O)C1(c2ccccc2)CCCC1 (stereo not given)	.	.	.
CNC(=O)C[C@H]1CC[C@H]2[C@H](COc3ccc(NC(=O)Nc4c(C)noc4C)cc3C(=O)N2C)O1	/	.	/
CC(C)(C)c1ccc(C(=O)O[C@H]2[C@H](Cc3ccccc3)NS(=O)(=O)[C@H]3C[C@@H]4C=C[C@]23O4)cc1	.	.	.
C#CCSc1n[nH]c(-c2ccco2)n1	+	.	.
O=C(CCn1c(=O)sc2ccccc21)Nc1ccon1	.	/	.
CCOc1ccc(C(=O)NCC(C)NC(=O)c2ccc(OCC)cc2)cc1 (stereo not given)	.	.	.
C[C@@H]1CCCCO[C@@H](CN(C)S(C)(=O)=O)[C@H](C)CN([C@H](C)CO)C(=O)c2cc(NS(=O)(=O)c3ccccc3)ccc2O1	/	.	/
COc1cc(CNc2ccc(N3CCCC3)cc2)ccc1OCc1ccccc1F	+	/	.
CN(C)CCCNC(=O)C[C@H]1CC[C@H]2[C@@H](COc3ccc(NC(=O)NC4CCCC4)cc3C(=O)N2C)O1	/	.	/
C[C@@H]1CN([C@@H](C)CO)C(=O)c2cc(NC(=O)Nc3ccc4c(c3)OCO4)ccc2O[C@@H]1CN(C)C(=O)Nc1ccc(F)cc1	/	.	/
CN(C)C(=O)[C@@H]1[C@@H](CO)[C@@H]2Cn3c(ccc(-c4cccc(F)c4)c3=O)[C@H]1N2Cc1ccccc1	/	.	/
COc1cc(/C=C(\CC(=O)O)c2nc3ccccc3s2)ccc1OCC(=O)Nc1ccccc1F	.	.	.
COCC(=O)N1CC[C@@H]2[C@@H](CO)Nc3ccc(-c4ccc(C#N)cc4)cc3[C@@H]21	/	.	/
O=C(Cn1sc2ccccc2c1=O)Nc1ccccc1	+	.	.
COc1ccc(-n2c(O)c(/C=N/NS(=O)(=O)c3cc(C)ccc3C)c3ccccc3c2=O)cc1OC	+	.	.
COc1ccc(NC(=O)N(C)C[C@H]2OCCCC[C@H](C)Oc3ccc(NC(=O)NC(C)C)cc3C(=O)N([C@H](C)CO)C[C@@H]2C)cc1	/	.	/
O=C(c1ccccc1)N1CC2(C1)[C@@H](c1ccccc1)[C@@H](CO)N2C(=O)CC1CC1	/	.	/
COc1cc2c(cc1OC)-c1cc(OCCN3CCOCC3)nc(=O)n1CC2	+	/	.
Cc1cccc(NC(=O)c2ccc([N+](=O)[O-])o2)c1C	+	.	.
COc1cc(/C=C2/C(=O)NN(c3ccc(C)c(Cl)c3)C2=O)cc([N+](=O)[O-])c1O	+	.	.
Nc1nc(N)c2c(ccc3c2ccn3Cc2cccc([N+](=O)[O-])c2)n1	+	.	.
CC(=O)Nc1ccc(S(=O)(=O)N(C)c2ccccc2)cc1	.	/	.
CC(=O)n1cc(CO)c2ccccc21	.	/	.
SMILES	Myeloid diff 2	Xi reactivation	ABCB6 inh MLPCN
COc1ccccc1-c1ccc2c(c1)O[C@H](CN(C)C(C)=O)[C@H](C)CN([C@@H](C)CO)S2(=O)=O	/	.	/
CCn1cc(C(=O)O)c(=O)c2cc(F)c(N3CCN(C(=S)NC(=O)c4ccc(F)cc4)CC3)cc21	.	.	.
O=C(NCc1ccccc1)N1CCOCC1	.	.	.
CCS(=O)(=O)c1ncc(Cl)c(C(=O)Nc2ccc(S(=O)(=O)N(C)c3ccccc3)cc2)n1	?	.	39
COc1cccc2sc(=NC(=O)CS(=O)(=O)c3ccc(F)cc3)n(C)c12	.	.	.
C[C@H](CO)N1C[C@H](C)[C@H](CN(C)Cc2ccncc2)Oc2ccc(NC(=O)NC3CCCCC3)cc2CC1=O	/	.	/
COc1cccc(OCCSc2nnc3sc4ccccc4n23)c1	.	/	.
COc1ccccc1C(=O)NCCCNC(=O)c1ccccn1	.	.	.
CCCCN1CCCCC1C(=O)Nc1c(C)cc(C)cc1C (stereo not given)	.	/	.
COc1ccc(/C=C/C=C2\NC(=S)NC2=O)cc1	+	.	.
COc1ccc(/C=N/NC(=O)c2ccc(NC(=O)c3cccc([N+](=O)[O-])c3)cc2)c(OC)c1	/	.	.
CNC[C@H]1Oc2ccc(NC(=O)CCCN(C)C)cc2C(=O)N([C@@H](C)CO)C[C@H]1C	/	.	/
O=C1CN(Cc2ccc(F)cc2)C[C@@H]2[C@H](c3ccc(Br)cc3)[C@H](CO)N12	/	.	/
C[C@@H](C(=O)NCCc1c[nH]c2ccccc12)[C@@H]1C[C@@]1(C)[C@@H](NC(=O)OCc1ccccc1)c1ccccc1	.	.	74
